Activity calls are given as the source filed them. The calls are words filed in the database; no cut-off is given here.

The nature of assay [1]: Antioxidant activity assessed as DPPH free radical scavenging activity after 30 mins. It is filed as functional. An outline of the steps:
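DPPH (0.05 mM in methanol) mixed with equal volume of compound (DMSO solution diluted in methanol), kept in dark at room temperature 30 min; absorbance at 517 nm, methanol control, ascorbic acid positive control. IC50 = concentration giving 50% of maximum scavenging; mean ± SD of independent triplicate experiments.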

In assay [2] the test system is HeLa. Kind of assay: Antioxidant activity in human HeLa cells assessed as decrease in reactive oxygen species at 10 uM after 24 hrs by dichlorofluorescein dye-based flow cytometric method. The format is functional, cell-based. Put shortly: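 HeLa cells pretreated 24 h with 10 μM compound, washed, loaded with 30 μM DCFH-DA in PBS 45 min at 37 °C. One portion read directly (endogenous ROS); other portion exposed to 10 mM H2O2 30 min at 37 °C. DCF green fluorescence by flow cytometry, 20 000 events per sample; mean ± SD of two independent experiments.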
For orientation: In flow cytometry, cells or beads pass a laser one at a time.

For assay [3], the system named is HL-60. Kind of assay: Cytotoxicity against human HL60 cells assessed as decrease in cell survival after 72 hrs by MTT assay. The note with it: HL-60, 72 h. It is filed as functional, cell-based. An outline of the steps:
(§1)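 HeLa (2000/well), A549 and MRC-5 (5000/well) seeded 20 h before treatment; HL-60 (7000/well) 2 h before. Five concentrations (6.25–100 μM or 3.125–50 μM) from 5 mM DMSO stocks, final DMSO ≤1%, 72 h; survival by MTT. Cisplatin positive control; three independent experiments in triplicate.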
In general terms: Tetrazolium assays rely on reduction of a dye to a coloured formazan, in cell work by metabolically active cells.

Assay [4] relates to MRC5. In words: Cytotoxicity against human MRC5 cells assessed as decrease in cell survival after 72 hrs by MTT assay. The note with it: MRC5, 72 h. It is filed as cell-based. An outline of the steps:
as §1

The test system of assay [5] is HeLa. In words: Cell cycle arrest in human HeLa cells assessed as accumulation at G2/M phase at IC50 after 24 hrs by propidium iodide staining-based flow cytometric method. The format is functional. An outline of the steps: (§2)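 HeLa cells treated 24 h at IC50 or 2×IC50 (from 72 h assay), fixed in 70% ethanol, stored at –20 °C ≥1 week, RNase A 30 min 37 °C, propidium iodide stained; flow cytometry, 10 000 gated events. Mean ± SD of three independent experiments; one-way ANOVA with Dunnett's post-test, p < 0.05.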

In assay [6] the test system is HeLa. Kind of assay: Cell cycle arrest in human HeLa cells assessed as accumulation at G2/M phase at 2 times IC50 after 24 hrs by propidium iodide staining-based flow cytometric method. The format is functional. Put shortly: as §2
For assay [7], the system named is HeLa. Kind of assay: Cell cycle arrest in human HeLa cells assessed as decrease in cell levels at G1 phase at 2 times IC50 after 24 hrs by propidium iodide staining-based flow cytometric method. The format is functional. An outline of the steps:
as §2

Assay [8] concerns HeLa. In words: Cell cycle arrest in human HeLa cells assessed as accumulation at sub-G1 phase at 2 times IC50 after 24 hrs in presence of caspase-3 inhibitor Z-DEVD-FMK by propidium iodide-staining based flow cytometric method. The format is functional. An outline of the steps:
(§3)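 HeLa cells pretreated 2 h with 40 μM peptide caspase inhibitor (Z-DEVD-FMK caspase-3, Z-IETD-FMK caspase-8 or Z-LEHD-FMK caspase-9), then exposed to 2×IC50 compound; subG1 fraction by propidium iodide flow cytometry, compared with samples lacking inhibitor.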

In assay [9] the test system is HeLa. Kind of assay: Cell cycle arrest in human HeLa cells assessed as accumulation at sub-G1 phase at 2 times IC50 after 24 hrs in presence of caspase-9 inhibitor Z-LEHD-FMK by propidium iodide-staining based flow cytometric method. It is filed as functional. An outline of the steps:
as §3

Assay [10] has as its system HeLa. In words: Cell cycle arrest in human HeLa cells assessed as accumulation at sub-G1 phase at 2 times IC50 after 24 hrs in presence of caspase-8 inhibitor Z-IETD-FMK by propidium iodide-staining based flow cytometric method. It is filed as functional. Put shortly:
as §3

Assay [11] has as its system HeLa. Kind of assay: Downregulation of MMP2 gene expression in human HeLa cells at 10 uM after 24 hrs by RT-qPCR method. It is filed as functional, cell-based.
The test system of assay [12] is HeLa. Kind of assay: Downregulation of TIMP3 gene expression in human HeLa cells at 10 uM after 24 hrs by RT-qPCR method. It is filed as functional, cell-based.
The subject of assay [13] is HeLa. In words: Upregulation of MMP9 gene expression in human HeLa cells at 10 uM after 24 hrs by RT-qPCR method. It is filed as functional, cell-based. For orientation: Quantitative PCR measures a nucleic acid by following its amplification.
Assay [14] has as its system HeLa. Kind of assay: Downregulation of miR-21 expression in human HeLa cells at 10 uM after 24 hrs by RT-qPCR method. The format is functional, cell-based.
The test system of assay [15] is HeLa. Kind of assay: Downregulation of miR-155 expression in human HeLa cells at 10 uM after 24 hrs by RT-qPCR method. The format is functional, cell-based.
Assay [16] relates to HeLa. Kind of assay: Upregulation of miR-206 expression in human HeLa cells at 10 uM after 24 hrs by RT-qPCR method. The format is functional, cell-based.
Assay [17] concerns Calf thymus DNA. In words: Binding affinity to calf thymus DNA at 10 to 40 uM after 90 mins by UV/visible spectrophotometric analysis. The format is nucleic-acid assay. The note with it: Bos taurus. Put shortly:
(§4)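 CT-DNA stock in 10 mM Tris-HCl pH 7.9 (A260/A280 1.89–2.01; concentration from ε260 6600 M–1 cm–1). Compound (10, 20 or 40 μM) plus CT-DNA (95 μM) in 40 mM bicarbonate pH 8.4, 37 °C 90 min; spectra 200–800 nm. Hyper/hypochromism at 259 nm from bound versus summed free compound and DNA extinction; triplicate.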

Assay [18] concerns Calf thymus DNA. In words: Binding affinity to calf thymus DNA assessed as hyperchromism at 10 uM after 90 mins by UV/visible spectrophotometric analysis. The format is nucleic-acid assay. Conditions: Bos taurus. An outline of the steps: as §4
Assay [19] has as its system Calf thymus DNA. In words: Displacement of Hoechst 33258 from calf thymus DNA assessed as fluorescence intensity of compound-DNA complex at 22 uM by fluorescence spectrophotometric analysis relative to control. It is filed as nucleic-acid assay. The note with it: Bos taurus. Put shortly:
(§5)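 CT-DNA 100 μM (per phosphate) in 40 mM bicarbonate pH 8.4 pretreated 20 min with Hoechst 33258 (28 μM final), then compound added stepwise. Excitation 350 nm, emission 390–550 nm, read at 444 nm, 10 nm slits; H–DNA as control. Quenching constant K by Stern–Volmer, I0/I versus r = [compound]/[DNA]; triplicate.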

Assay [20] concerns Calf thymus DNA. In words: Displacement of Hoechst 33258 from calf thymus DNA assessed as quenching constant by fluorescence spectrophotometric analysis. The note with it: Bos taurus. The format is nucleic-acid assay. Put shortly: as §5
Assay [21] has as its system MRC5. Kind of assay: Induction of DNA damage in human MRC5 cells assessed as formation of DNA breaks at 25 uM after 24 hrs by comet assay relative to control. It is filed as functional. An outline of the steps:
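MRC-5 cells exposed 24 h to 3.125–25 μM compound; DNA damage scored as % tail DNA (tail intensity) by comet assay. PBS negative control; H2O2 50 μM 5 min in-gel positive control. Triplicate, repeated twice; mean ± SD.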

Assay [22] concerns DNA. Kind of assay: Induction of Escherichia coli pUC19 DNA cleavage after 90 mins by agarose gel electrophoresis method. It is filed as nucleic-acid assay. An outline of the steps: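 Plasmid pUC19 (from E. coli XL1 blue; 460 ng, 12 nM) incubated with compound (0.05–0.4 mM; from 2 mM DMSO stock) in 20 μL 40 mM bicarbonate pH 8.4 at 37 °C for 90 min; 1% agarose gel in TAE at 80 V, ethidium bromide staining, UV at 312 nm; supercoiled/nicked/linear forms scored.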

In assay [23] the test system is DNA. In words: Reversal of Fe2+-induced Escherichia coli pUC19 DNA cleavage at 1:2 compound to Fe2+ mole ratio after 90 mins by agarose gel electrophoresis method. The format is functional. Put shortly:
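Compound (4 μL of 2 mM) preincubated with FeSO4 (1 or 2 μL of 8 mM; compound:Fe 1:1 or 1:2) in bicarbonate buffer 60 min at 37 °C, then pUC19 added for another 90 min; products resolved on 1% agarose gel, ethidium bromide stained.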

For `Cc1cccc(C(=O)/C=C/c2ccc(C(=O)Nc3nnc(-c4ccc(O)c(O)c4)s3)cc2)c1`, the IC50 (usually the concentration needed to halve the response being measured) in assay [1] was 17.2 µM; in assay [3] it was 8.39 µM; in assay [4], 34.2 µM. The result in assay [2], in [5], in assay [6], in assay [7], in assay [11] and in [12] was Active. Further, the result in [13], in assay [16], in assay [17] and in assay [23] was Active. Further, the result in [8], in assay [9], in assay [10], in assay [14], in assay [15] and in [22] was inactive. The Activity was -13.7% in [18], 60% in [19] and 38% in assay [21]. In addition, in assay [20], the K was found to be 2.95.

The record behind these values is ChEMBL document CHEMBL4257556, “Novel 1,3,4-thiadiazole-chalcone hybrids containing catechol moiety: synthesis, antioxidant activity, cytotoxicity and DNA interaction studies” (Medchemcomm, 2018).
